Among the data in ChEMBL document CHEMBL1144556, “Design, synthesis, and SAR analysis of novel selective sigma1 ligands” (Bioorg Med Chem, 2007) are Ki and Ratio Ki values, retold here.

SMILES strings stand for the structures.

Assay [1] deals with Sigma non-opioid intracellular receptor 1 (Cavia porcellus, UniProt Q60492). Kind of assay: Displacement of [3H](+)-pentazocine from sigma 1 receptor in guinea pig brain membrane. It is filed as cell membranes. An outline of the steps: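 Guinea pig brain (minus cerebella) membranes were homogenized in ice-cold 0.32 M sucrose, pH 7.4, washed in 10 mM Tris-HCl, pH 7.4, and stored at −80 °C. Tritiated (+)-pentazocine (28 Ci/mmol; Kd 1.6 ± 0.3 nM, n = 3) was incubated with test compounds from 10^-11 to 10^-5 M in Tris-HCl, pH 7.4, for 150 min at 37 °C. Haloperidol defined nonspecific binding. Reactions were stopped by filtration through PEI-presoaked glass fiber filters.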

Assay [2] is filed under the species Cavia porcellus. The assay is described as follows: Selectivity for sigma 1 receptor over sigma 2 receptor in guinea pig brain membranes. It is filed as cell membranes. The note with it: Membrane.
The nature of assay [3]: Displacement of [3H]DTG from sigma 2 receptor in guinea pig brain membrane. It is filed as cell membranes, Cavia porcellus. In a few lines:
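Guinea pig brain membranes were incubated with test compounds, with 400 nM (+)-SKF10,047 added to mask σ1 sites. Incubation was in 50 mM Tris-HCl, pH 8.0, for 120 min at room temperature. Reactions were stopped with ice-cold 10 mM Tris-HCl, pH 8.0, and filtered through glass fiber filters presoaked in 0.5% poly(ethylenimine).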

Chain of Sigma non-opioid intracellular receptor 1 (Q60492 whole entry): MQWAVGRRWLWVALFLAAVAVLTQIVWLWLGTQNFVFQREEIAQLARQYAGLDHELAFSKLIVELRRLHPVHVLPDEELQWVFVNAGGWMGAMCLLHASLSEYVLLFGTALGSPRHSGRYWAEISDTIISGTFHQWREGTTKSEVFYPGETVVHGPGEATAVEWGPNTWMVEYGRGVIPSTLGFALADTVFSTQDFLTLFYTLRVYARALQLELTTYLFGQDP

On to `C/C(=C\CN(C)Cc1ccccc1)c1ccc2ccccc2c1`, for which the figures for the Ki in assay [1] and in assay [3] were 7.88 nM and 873 nM, respectively. In assay [2], the Ratio Ki worked out at 111.
The corresponding values for `C/C(=C\CN(C)C)c1ccc2ccccc2c1` are 19.8 nM, 148 nM and 7.5.
As for `CN(C)CCC(C)(O)c1ccc2ccccc2c1` (racemic), the Ki in assay [1] was 25 nM; in assay [3], 171 nM. Also, the Ratio Ki in assay [2] was found to be 6.8.
As for `C/C(=C\CN(C)Cc1ccccc1)c1ccc(-c2ccccc2)cc1`, the Ki in assay [1] amounted to 6.32 nM; in assay [3] it was 75.7 nM. Further, in assay [2], the Ratio Ki amounted to 12.
The corresponding values for `C/C(=C\CN(C)C)c1cccc2ccccc12` are 102 nM, 701 nM and 6.87.
The corresponding values for `CC(CCN(C)C)c1ccc(-c2ccccc2)cc1` (stereo not given) are 1.02 nM, 161 nM and 158.
For `CC(CCN(C)Cc1ccccc1)c1ccc(-c2ccccc2)cc1` (stereo not given), in that order: 5.8 nM, 591 nM and 102.
Take `COc1ccc2cc(C(C)CCN(C)C)ccc2c1` (racemic): the results for the Ki in assay [1] and in assay [3] were 2.3 nM and 60.4 nM, respectively. Further, the Ratio Ki in assay [2] stood at 26.3.
For `C/C(=C\CN(C)C)c1ccc(-c2ccccc2)cc1`, in that order: 1.4 nM, 106 nM and 75.7.
For `CC(CCN(C)Cc1ccccc1)c1ccc2ccccc2c1` (stereo not given), in that order: 5.4 nM, 139 nM and 25.7.
The corresponding values for `CC(CCN(C)C)c1cccc2ccccc12` (stereo not given) are 47.2 nM, 205 nM and 4.3.
For `CC(CCN(C)C)c1ccc2ccccc2c1` (stereo not given), the Ki in assay [1] is 1.95 nM; in assay [3] it was 43.8 nM. Moreover, the Ratio Ki in assay [2] was 22.5.
The corresponding values for `CC(CCN(C)C)c1ccc2cc(O)ccc2c1` (racemic) are 19 nM, 1330 nM and 70.
For `C/C(=C\CN(C)C)c1ccc2cc(O)ccc2c1`, in that order: 229 nM, 1390 nM and 6.1.
On to `COc1ccc2cc(/C(C)=C/CN(C)C)ccc2c1`, for which the Ki in assay [1] was found to be 21.4 nM; in assay [3] it was 985 nM. Besides, the Ratio Ki in assay [2] worked out at 46.
